Results from ChEMBL document CHEMBL1148937, “Anti-inflammatory phloroglucinols and terpenoids from Garcinia subelliptica” (J Nat Prod, 2004).

Assays:
[1] = system: RAW264.7; assay: Antiinflammatory activity against mouse RAW264.7 cells assessed as inhibition of LPS-induced nitrite accumulation after 24 hrs; assay type: functional, cell-based; conditions: RAW264.7, 24 h
Summary of the method: (§1)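 RAW 264.7 macrophage-like cells stimulated with LPS (1 µg/mL) for 24 h. Nitrite accumulated in the medium was measured by Griess reaction as an index of NO production. IC50 in µM; % inhibition is reported when 50% inhibition was not reached at the top concentration. Means ± SEM, n = 3-5.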

[2] = system: N9; assay: Antiinflammatory activity against mouse N9 cells assessed as inhibition of LPS/IFN-gamma-induced nitrite accumulation after 24 hrs; conditions: N9, 24 h
[3] = system: Mast cell; assay: Inhibition of compound 48/80-stimulated beta-glucuronidase release in rat peritoneal mast cell; assay type: functional, cell-based
[4] = system: Mast cell; assay: Inhibition of compound 48/80-stimulated histamine release in rat mast cell; assay type: functional, cell-based
[5] = system: Neutrophil; assay: Induction of fMLP/CB-stimulated superoxide anion generation in rat neutrophil; assay type: functional, cell-based
Summary of the method: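 Rat neutrophils stimulated with fMLP (0.3 µM) plus cytochalasin B (5 µg/mL). Superoxide anion generation measured across a concentration range of test agent.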

[6] = system: RAW264.7; assay: Antiinflammatory activity against mouse RAW264.7 cells assessed as inhibition of LPS-induced TNFalpha production at 30 uM; assay type: functional
Summary of the method: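 TNF-α production in the culture medium of LPS-stimulated RAW 264.7 cells, with test agent at 30 µM. Expressed as % inhibition.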

[7] = system: Mast cell; assay: Inhibition of compound 48/80-stimulated beta-glucuronidase release in rat mast cell at >30 uM; assay type: functional
[8] = system: Mast cell; assay: Inhibition of compound 48/80-stimulated histamine release in rat mast cell at >30 uM; assay type: functional
[9] = system: RAW264.7; assay: Antiinflammatory activity against mouse RAW264.7 cells assessed as inhibition of LPS-induced nitrite accumulation at >30 uM after 24 hrs; assay type: functional; summary of the method: as §1
[10] = system: N9; assay: Antiinflammatory activity against mouse N9 cells assessed as inhibition of LPS/IFN-gamma-induced nitrite accumulation at >30 uM after 24 hrs; assay type: functional
Summary of the method: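 N9 microglial cells stimulated with LPS (10 ng/mL) plus IFN-γ (10 U/mL) for 24 h. NO production measured as nitrite accumulation in the medium by Griess reaction. IC50 in µM; where 50% inhibition was not reached at the highest concentration, % inhibition is given. Means ± SEM, n = 3-5.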

Row | Structure (SMILES) | IC50 [1] [µM] | IC50 [2] [µM] | IC50 [3] [µM] | IC50 [4] [µM] | Activity [5] | inhibition at 30 µM [6] [%] | inhibition (INH) [7] [%] | inhibition (INH) [8] [%] | inhibition (INH) [9] [%] | inhibition (INH) [10] [%]
1 | CC(=N)NCc1cccc(CN)c1 [1400W] | 2.9 | 6.3 | – | – | – | – | – | – | – | –
2 | CC(C)=CC[C@H]1C[C@]2(C(=O)C(C)C)C(=O)[C@@](CC=C(C)C)(C(=O)C3=C2O[C@@H](C(C)(C)O)C3)C1(C)C [GARCINIELLIPTONE L] | 22.7 | 12.8 | 22.9 | > 30 | Dose-dependent effect | 32.1 | – | – | – | –
3 | CC(C)=CC[C@H]1C[C@]2(C(=O)C(C)C)C(=O)[C@@](CC=C(C)C)(C(=O)C3=C2O[C@H](C(C)(C)O)C3)C1(C)C [GARCINIELLIPTONE M] | 15.3 | > 30 | 13.6 | 19 | Dose-dependent effect | 36.9 | – | – | – | –
4 | CC(C)=CC[C@H]1C[C@@H](CC=C(C)C)C(C)(C)[C@@H](C(=O)C(C)C)C1=O [GARCINIELLIPTONE N] | > 30 | > 30 | > 30 | > 30 | – | – | 30.2 | 13.7 | 5.7 | 34.5
5 | COC(=O)[C@]1(CC=C(C)C)C[C@@H](CC=C(C)C)C(C)(C)[C@@H](C(=O)C(C)C)C1=O [GARCINIELLIPTONE O] | > 30 | > 30 | > 30 | > 30 | – | – | 43.9 | 32.8 | 22.1 | 34.6
6 | CCN(CC)CCCC(C)Nc1c2ccc(Cl)cc2nc2ccc(OC)cc12 (configuration not stated) [QUINACRINE] | – | – | 13.7 | 23.3 | – | – | – | – | – | –
